According to ChEMBL document CHEMBL1212917, “Substituted E-3-(3-indolylmethylene)-1,3-dihydroindol-2-ones with antitumor activity. In depth study of the effect on growth of breast cancer cells” (2010):
Active and inactive are the calls of the source. The rule behind the calls is not given here.

How the values were obtained:
[1] = Growth inhibition of human leukemia cells after 48 hrs; assay type: functional; settings: Leukemia cell; for CC50: read-out: LC50 (the source's name)
[2] = tested on: NSCLC; test: Growth inhibition of human NSCLC cells after 48 hrs; assay type: functional
[3] = Growth inhibition of human colon cancer cells after 48 hrs; assay type: functional; settings: Cancer cell lines; for CC50: read-out: LC50 (the source's name)
[4] = Growth inhibition of human CNS cancer cells after 48 hrs; assay type: functional; settings: Cancer cell lines; for CC50: read-out: LC50 (the source's name)
[5] = Growth inhibition of human melanoma cells after 48 hrs; assay type: functional; settings: Melanoma cell; for CC50: read-out: LC50 (the source's name)
[6] = Growth inhibition of human Ovarian cancer cells after 48 hrs; assay type: functional; settings: Cancer cell lines; for CC50: read-out: LC50 (the source's name)
[7] = Growth inhibition of human renal cancer cells after 48 hrs; assay type: functional; settings: Cancer cell lines; for CC50: read-out: LC50 (the source's name)
[8] = Growth inhibition of human prostate cancer cells after 48 hrs; assay type: functional; settings: Cancer cell lines; for CC50: read-out: LC50 (the source's name)
[9] = Growth inhibition of human breast cancer cells after 48 hrs; assay type: functional; settings: Cancer cell lines; for CC50: read-out: LC50 (the source's name)
[10] = tested on: MCF7; test: Antiproliferative activity against human MCF7 cells assessed as increase in tumor suppressor p53 expression at 5 uM after 20 hrs by Western blotting; assay type: functional
Outline: (§1)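 MCF-7 cells in RPMI 1640 with 10% FBS and 2 mM L-glutamine at 37°C, 5% CO2, plated at 2×10^4 cells/cm2. Compound added 24 h later to 5 μM (DMSO vehicle in controls) for 20 h. Lysed in HEPES pH 7.5 buffer with DTT, EDTA, CHAPS, Triton X-100 and protease inhibitors, then freeze-thawed twice. SDS-PAGE at 80 μg protein/lane and immunoblotting for total and phospho ERK1/2 and Akt, p53 and p21, with β-actin. Densitometry used for quantitation.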

[11] = molecular target: RAC-alpha serine/threonine-protein kinase (Homo sapiens) (UniProt P31749); test: Inhibition of AKT phosphorylation in human MCF7 cells assessed as p-AKT level at 5 uM after 20 hrs by Western blotting; assay type: cell-based; outline: as §1
[12] = tested on: MCF7; test: Antiproliferative activity against human MCF7 cells assessed as increase in tumor suppressor p21 expression at 5 uM after 20 hrs by Western blotting; assay type: functional; settings: in the assay text read “24 hrs” for “20 hrs”
[13] = tested on: MCF7; test: Induction of apoptosis in human MCF7 cells assessed as Bax accumulation by immunofluorescence microscopy; assay type: functional, cell-based
Outline: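 MCF-7 cells seeded on glass coverslips at 1×10^4 cells/cm2 and treated with 5 μM for 24 h. Fixed in 3% paraformaldehyde, washed in glycine and permeabilized in ice-cold 70% ethanol. Stained with mouse anti-Bax for 1 h at room temperature, then FITC anti-mouse IgG, with propidium iodide as nuclear counterstain. Imaged by confocal microscopy with excitation at 488 and 568 nm. Three experiments.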

[14] = tested on: MCF7; test: Cell cycle arrest in human MCF7 cells assessed as accumulation at G2/M phase at 200 nM after 24 to 48 hrs; assay type: functional, cell-based
Outline: (§2)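 MCF-7 cells plated at 2×10^4 cells/cm2 and exposed to 200 nM compound for 24 and 48 h; DMSO-treated controls. Cells detached with trypsin/EDTA and washed in PBS. Stained 30 min at room temperature in the dark with 50 μg/mL propidium iodide, 10 μg/mL RNase, 0.01% NP-40 and 0.1% sodium citrate. DNA content read by flow cytometry. Means ± s.e.m. of three determinations.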

[15] = tested on: MCF7; test: Cell cycle arrest in human MCF7 cells assessed as accumulation at subG1 phase at 200 nM after 24 to 48 hrs; assay type: functional, cell-based; outline: as §2
[16] = tested on: MCF7; test: Growth inhibition of human MCF7 cells at 200 nM after 48 hrs by trypan blue exclusion cell counting

Chain of RAC-alpha serine/threonine-protein kinase (Homo sapiens) (P31749 whole entry): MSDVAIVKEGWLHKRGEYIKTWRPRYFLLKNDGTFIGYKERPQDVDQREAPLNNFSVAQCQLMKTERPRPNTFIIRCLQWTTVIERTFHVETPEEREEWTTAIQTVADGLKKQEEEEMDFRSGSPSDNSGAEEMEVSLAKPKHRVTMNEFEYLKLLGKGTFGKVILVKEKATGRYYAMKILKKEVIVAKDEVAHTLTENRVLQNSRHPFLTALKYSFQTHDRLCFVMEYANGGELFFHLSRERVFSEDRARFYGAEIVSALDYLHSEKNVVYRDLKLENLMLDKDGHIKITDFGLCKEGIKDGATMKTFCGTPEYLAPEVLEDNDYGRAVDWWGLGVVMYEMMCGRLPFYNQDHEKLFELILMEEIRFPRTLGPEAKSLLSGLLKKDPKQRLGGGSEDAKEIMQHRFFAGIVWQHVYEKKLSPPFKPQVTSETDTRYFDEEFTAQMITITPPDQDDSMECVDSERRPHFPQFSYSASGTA

| Compound | GI50 [1] [µM] | CC50 [1] [µM] | GI50 [2] [µM] | LC50 [2] [µM] | GI50 [3] [µM] | CC50 [3] [µM] | GI50 [4] [µM] | CC50 [4] [µM] | GI50 [5] [µM] | CC50 [5] [µM] | GI50 [6] [µM] | CC50 [6] [µM] | GI50 [7] [µM] | CC50 [7] [µM] | GI50 [8] [µM] | CC50 [8] [µM] | GI50 [9] [µM] | CC50 [9] [µM] | Activity [10] | TGI [8] [µM] | also measured |
| --- | --- | --- | --- | --- | --- | --- | --- | --- | --- | --- | --- | --- | --- | --- | --- | --- | --- | --- | --- | --- | --- |
| COc1cc2c(cc1C)N(C)C(=O)/C2=C/c1c(Cl)[nH]c2ccccc12 | 0.26 | 69.2 | 0.58 | 57.5 | 0.37 | 46.8 | 0.32 | 47.9 | 0.71 | 51.3 | 0.6 | 61.7 | 0.62 | 56.2 | 0.32 | 69.2 | 0.3 | 57.5 | Active | – | – |
| COc1cc2c(/C=C3/C(=O)Nc4cc(Cl)ccc43)c(Cl)n(C)c2cc1C | 0.02 | 39.8 | 0.07 | 93.3 | 0.02 | 25.1 | 0.02 | 23.4 | 0.02 | 50.1 | 0.03 | 52.5 | 0.04 | 70.8 | 0.02 | 21.4 | 0.05 | 72.4 | Active | 3.02 | fold change (FC) ([10]; in the assay text read “after 24 hrs” for “after 20 hrs”): 3; Activity [11]: Active; Activity [12]: 90%; Activity [13]: Active; Activity [14]: Active; Activity [15]: Active; Activity [16]: Active |
| COc1cc2c(cc1C)NC(=O)/C2=C/c1c[nH]c2ccccc12 | 8.71 | – | 13.5 | 89.1 | 8.13 | 95.5 | 10 | 95.5 | 13.2 | 81.3 | 12.6 | 97.7 | 11.5 | 85.1 | 13.8 | 91.2 | 11.8 | 91.2 | – | 36.3 | TGI [1]: 55 µM; TGI [2]: 43.6 µM; TGI [3]: 52.5 µM; TGI [4]: 33.9 µM; TGI [5]: 37.1 µM; TGI [6]: 45.7 µM; TGI [7]: 38 µM; TGI [9]: 40.7 µM |
| COc1cc2c(/C=C3/C(=O)Nc4ccc(N(C)C)cc43)c(Cl)n(C)c2cc1C | 10 | 87.1 | 18.2 | – | 12.3 | – | 10.7 | – | 10.2 | 93.3 | 10.5 | 91.2 | 11.2 | – | 20.4 | – | 6.92 | – | – | – | – |
| Cc1cc2c(cc1O)/C(=C\c1c(Cl)[nH]c3c1ccc1ccccc13)C(=O)N2 | 3.31 | – | 7.94 | – | 6.61 | 61.7 | 8.71 | 67.6 | 6.46 | 57.5 | 9.12 | 87.1 | 8.71 | 75.9 | – | 74.1 | 3.72 | 69.2 | – | 26.3 | TGI [1]: 38 µM; TGI [2]: 30.2 µM; TGI [3]: 20.9 µM; TGI [4]: 24.6 µM; TGI [5]: 20.9 µM; TGI [6]: 46.8 µM; TGI [7]: 33.1 µM; TGI [9]: 19.1 µM |
